The test system of data set [1] is dengue virus type 2. The experiment in a line: Antiviral activity against DENV-2 NGC-N infected in Stat1-/- mouse assessed as improvement in mouse survival by measuring median survival time at 4 mg/kg, po dosed 8 hrs after infection and ending at day 6 after infection (8 hrs delay) (reference value: 10 days). The class given is functional.
In a further data set the test system is BE(2)-C. Kind of data set: Cytotoxicity against human BE(2)-C cells assessed as reduction in cell proliferation up to 12.5 uM incubated overnight by XTT assay relative to control. The class given is cell-based. A digest of the protocol:
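BE(2)C cells (RPMI 1640, 10% FBS) exposed overnight to compound at concentrations up to 12.5 μM; XTT (proliferation) or LDH release (cytotoxicity) read by absorbance at 490 nm. Values normalized to solvent control (%), mean ± SD of 3 independent experiments.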

Data set [2] relates to dengue virus type 2. Kind of data set: Antiviral activity against DENV-2 NGC-N infected in Stat1-/- mouse assessed as overall mouse survival at 4 mg/kg, po dosed immediately following viral infection followed by daily dosing for 6 days (reference value: 0%). The class given is functional. The conditions noted are these: 144 h.
Data set [3] deals with dengue virus type 2. The experiment in a line: Antiviral activity against Dengue virus 2 infected in human BE(2)-C cells assessed as NS3 protein expression at 12.5 uM incubated for 48 hrs by Western blot analysis (reference value: 100%). Type of data set: functional. In short, it runs like this:
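BE(2)C neuroblastoma cells in RPMI 1640 with 10% FBS were infected with DENV-2 PL046 at MOI 0.1 for 48 h, without or with compound at increasing concentrations. NS3 was immunoblotted with actin as loading control. The NS3:actin densitometry ratio was expressed as % of the DMSO control. Mean ± SD of 3 independent experiments.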

Data set [4] deals with dengue virus type 2. The experiment in a line: Antiviral activity against Dengue virus 2 infected in human BE(2)-C cells assessed as NS3 protein expression at 3.125 uM treated during 0 to 3 hrs post infection by Western blot analysis (reference value: 100%). Type of data set: functional. A digest of the protocol:
(§1)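 Time-of-addition design: BE(2)C cells were infected with DENV-2 or ZIKV at MOI 1. Compound at 3.125 or 6.25 μM was present either during adsorption (0–3 hpi) or afterward (3–24 hpi). Viral protein was immunoblotted against actin, with the ratio as % of the solvent control.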

For data set [5], the system named is dengue virus type 2. The experiment in a line: Antiviral activity against Dengue virus 2 infected in human BE(2)-C cells assessed as reduction in viral entry at 3.125 to 6.25 uM incubated for 90 mins by plaque-forming assay. Type of data set: functional, organism-based. In short, it runs like this: (§2)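 Virus entry: BE(2)C cells were incubated with DENV-2 or ZIKV for 90 min at 4 °C and washed cold. Cells were then treated with 3.125 or 6.25 μM compound at 37 °C for 1 h. Non-internalized virus was inactivated with 0.1 M glycine, pH 3, for 5 min. Cells were lysed by needle passage, and internalized virus was titrated by plaque assay. Mean ± SD, n = 3.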

For data set [6], the system named is Zika virus. Kind of data set: Antiviral activity against Zika virus infected in human BE(2)-C cells assessed as NS3 protein expression at 3.125 uM incubated for 48 hrs by Western blot analysis (reference value: 100%). Type of data set: functional. A digest of the protocol:
(§3)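 BE(2)C cells were infected with ZIKV PRVABC59 at MOI 0.1 for 48 h, with or without compound at increasing concentrations. Viral protein was immunoblotted with actin as loading control. The band-density ratio was given as % of the solvent control. Mean ± SD, 3 independent experiments.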

Data set [7] relates to Zika virus. The experiment in a line: Antiviral activity against Zika virus infected in human BE(2)-C cells transfected with shLacZ assessed as NS3 protein expression at 3.125 uM incubated for 48 hrs by Western blot analysis (reference value: 100%). Type of data set: functional.
The subject of data set [8] is Zika virus. Kind of data set: Antiviral activity against Zika virus infected in human BE(2)-C cells transfected with shLacZ assessed as NS3 protein expression at 6.25 uM incubated for 48 hrs by Western blot analysis (reference value: 100%). Type of data set: functional.
Data set [9] concerns Zika virus. The experiment in a line: Antiviral activity against fluorescently labeled Zika virus infected in human BE(2)-C cells at 3.125 uM by confocal microscopy. Type of data set: functional, organism-based. In short, it runs like this:
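DENV-2 or ZIKV was concentrated and labeled with atto-647N dye. BE(2)C cells were pretreated with solvent or 3.125 µM, then incubated at 37 °C with labeled DENV-2 for 30 min or ZIKV for 60 min. Cells were fixed in 4% paraformaldehyde, membranes stained with WGA-488, and intracellular virus signal imaged by confocal microscopy.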

Data set [10] relates to dengue virus type 2. Kind of data set: Antiviral activity against DENV-2 NGC-N infected in Stat1-/- mouse assessed as improvement in mouse survival by measuring median survival time at 2 mg/kg, po dosed 8 hrs after infection and ending at day 6 after infection (8 hrs delay) (reference value: 10 days). The class given is functional.
Data set [11] concerns dengue virus type 2. Kind of data set: Antiviral activity against Dengue virus 2 infected in human BE(2)-C cells assessed as NS3 protein expression at 6.25 uM treated during 3 to 24 hrs post infection by Western blot analysis (reference value: 100%). Type of data set: functional. A digest of the protocol:
as §1

In data set [12] the test system is Zika virus. Kind of data set: Antiviral activity against Zika virus infected in Stat1-/- mouse assessed as delay in virus-induced mouse mortality at 4 mg/kg/day, po dosed immediately following viral infection followed by daily dosing for 6 days (reference value: 13 days). Type of data set: functional, organism-based.
The subject of data set [13] is dengue virus type 2. The experiment in a line: Antiviral activity against Dengue virus 2 infected in human BE(2)-C cells assessed as NS3 protein expression at 3.125 uM treated during 3 to 24 hrs post infection by Western blot analysis (reference value: 100%). Type of data set: functional. In short, it runs like this:
as §1

For data set [14], the system named is Zika virus. Kind of data set: Antiviral activity against Zika virus infected in human BE(2)-C cells assessed as reduction in viral entry at 3.125 to 6.25 uM incubated for 90 mins by plaque-forming assay. Type of data set: functional, organism-based. A digest of the protocol: as §2
The subject of data set [15] is Zika virus. Kind of data set: Antiviral activity against Zika virus infected in human BE(2)-C cells assessed as NS3 protein expression at 0.78 uM incubated for 48 hrs by Western blot analysis (reference value: 100%). The class given is functional. In short, it runs like this: as §3
Data set [16] concerns Zika virus. The experiment in a line: Antiviral activity against Zika virus infected in human HMC3 cells assessed as reduction in viral progeny production at 1.56 to 12.5 uM incubated for 48 hrs by Virus titer assay. The class given is functional, organism-based. In short, it runs like this:
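HMC3 microglia were grown in MEM with 10% FBS and infected with ZIKV PRVABC59 (MOI 0.1) for 48 h at the specified concentrations. Viral protein was read by immunofluorescence with Hoechst nuclear stain. Infectious progeny was titred by plaque assay on Vero cells (log PFU/mL). DMSO served as the solvent control.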

Data set [17] relates to dengue virus type 2. The experiment in a line: Antiviral activity against DENV-2 NGC-N infected in Stat1-/- mouse assessed as overall mouse survival at 8 mg/kg, po dosed immediately following viral infection followed by daily dosing for 6 days (reference value: 0%). The class given is functional. The note with it: 144 h.
Data set [18] deals with dengue virus type 2. Kind of data set: Antiviral activity against eGFP-fused Dengue virus 2 infected in human BE(2)-C cells assessed as viral infection level by measuring intensity of eGFP emission from infected cells at 3.13 uM incubated for 24 hrs relative to control. Type of data set: functional. In short, it runs like this: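 BE(2)C cells, in RPMI 1640 with 10% FBS, were infected with DENV-2-eGFP reporter virus (MOI 1) for 24 h with or without compound, using DMSO as solvent control. Cells were fixed in 4% paraformaldehyde and stained with Hoechst, then imaged by high-content analysis. eGFP intensity per cell number is given as % of solvent control. Values are means of 3 experiments.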

Data set [19] relates to dengue virus type 2. The note with it: 3.125 to 6.25 uM.
The subject of data set [20] is dengue virus type 2. Kind of data set: Antiviral activity against Dengue virus 2 infected in human BE(2)-C cells assessed as reduction in NS3 protein expression at 3.125 to 6.25 uM treated during 3 to 24 hrs post infection by Western blot analysis. Type of data set: functional, organism-based. A digest of the protocol: as §1

Activity calls are given as the source filed them. The calls are words filed in the database; no cut-off is given here.

On to `COc1ccc(S(=O)(=O)N(CCCC(=O)C2CCCCCC2)c2ccccc2)cc1`, for which the MST in the data set with dengue virus type 2 [1] came to 22 days; with dengue virus type 2 [10], 14 days. Moreover, the Activity result is “Non-Toxic” with BE(2)-C; 5.1% in the data set on dengue virus type 2 [3]; 72.5% in the data set with dengue virus type 2 [4]; “Dose-dependent effect” in the data set with dengue virus type 2 [5]; 49.7% with Zika virus [6]; 102% in the data set on Zika virus [7]. The Activity in the data set on Zika virus [8] was 25.9%; in the data set with dengue virus type 2 [11], 55.3%; in the data set with dengue virus type 2 [13] it was 78.3%; in the data set with Zika virus [14] it was “Dose-dependent effect”; with Zika virus [15], 89.6%; with dengue virus type 2 [18] it was 9.6%. Moreover, in the data set on dengue virus type 2 [2], the survival at 4 mg/kg stood at 60%. In addition, the outcome in the data set on Zika virus [9] and with Zika virus [16] was Active. Moreover, the result in the data set with Zika virus [12] and in the data set with dengue virus type 2 [20] was inactive. Besides, in the data set with dengue virus type 2 [17], the survival at 8 mg/kg was 60%. In addition, in the data set with dengue virus type 2 [19], the inhibition result is “inactive”.

For the origin of these results see ChEMBL document CHEMBL4376891, “Benzenesulfonamide Derivatives as Calcium/Calmodulin-Dependent Protein Kinase Inhibitors and Antiviral Agents against Dengue and Zika Virus Infections” (J Med Chem, 2020).
